The term half-life denotes the time in which the quantity being followed falls by half. Usually EC50 stands for the concentration that produces a half-maximal response. The CC50 is the concentration giving 50% cytotoxicity. A low value points to harm at low concentration.

SMILES strings stand for the structures.

The source of these data is ChEMBL document CHEMBL1136930, “Doubly loaded cycloSaligenyl-pronucleotides - 5,5'-Bis-(cycloSaligenyl-2',3'-dideoxy-2',3'-didehydrothymidine monophosphates)” (J Med Chem, 2009).

A short description of series [1]: Chemical stability assessed as hydrolysis half life by HPLC analysis. It counts as physicochemical.
A short description of series [2]: Chemical stability assessed as half life of hydrolysis in RPMI-1640 culture medium at pH 7.6 in presence 10% heat-inactivated fetal calf serum by HPLC analysis. It counts as physicochemical. The conditions noted are these: cattle; for t1/2: serum.
The nature of series [3]: Chemical stability assessed as hydrolysis half life in aqueous phosphate buffer saline at pH 7.3 by HPLC analysis. The conditions noted are these: for t1/2: buffer; for half-life: aqueous phosphate buffered saline. It is filed as physicochemical.
The test system of series [4] is Human immunodeficiency virus 2. Description: Antiviral activity against HIV2 in thymidine kinase deficient human CEM cells assessed as virus-induced cytopathic effect after 4 to 5 days by microscopy. It counts as functional, organism-based, CCRF-CEM. In short, it runs like this: (§1)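 50% effective concentration against HIV in wild-type or thymidine kinase-deficient CEM T-lymphocytes, reported as the mean of two to three independent experiments.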
A general note: Cytopathic effects are the visible damage that an infection or toxin causes in cultured cells.

Series [5] is described as follows: Chemical stability assessed as hydrolysis half life in aqueous phosphate buffer saline at pH 7.6 by HPLC analysis. It is filed as physicochemical. The conditions noted are these: for t1/2: buffer; for half-life: aqueous phosphate buffered saline.
Another series has as its system CCRF-CEM. Description: (§2) Cytostatic activity against wild type human CEM cells. It is filed as cell-based. The conditions noted are these: ccrf-cem. In outline: (§3)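 50% cytostatic concentration measured in wild-type CEM T-lymphocyte cultures.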
Series [6] deals with Human immunodeficiency virus 1. As to the kind of experiment: Antiviral activity against HIV1 in wild type human CEM cells assessed as virus-induced cytopathic effect after 4 to 5 days by microscopy. It counts as functional, organism-based, CCRF-CEM. In outline:
as §1

Series [7] has as its system Human immunodeficiency virus 2. Description: Antiviral activity against HIV2 in wild type human CEM cells assessed as virus-induced cytopathic effect after 4 to 5 days by microscopy. It is filed as functional, organism-based, CCRF-CEM. In short, it runs like this:
as §1

The nature of series [8]: as §2. It is filed as cell-based, CCRF-CEM. The note with it: wild type CEM (CCRF-CEM) cells. In short, it runs like this: as §3
Series [9] in a line: Ratio of hydrolysis half life in RPMI-1640 culture medium at pH 7.6 in presence 10% heat-inactivated fetal calf serum to hydrolysis half life in aqueous phosphate buffer saline at pH 7.6. It is filed as ADME. The conditions noted are these: cattle.
A short description of series [10]: Ratio of hydrolysis half life in aqueous phosphate buffer saline at pH 7.3 to hydrolysis half life in RPMI-1640 culture medium at pH 7.6 in presence 10% heat-inactivated fetal calf serum. It counts as ADME.
[11] abbreviates: Human immunodeficiency virus 2, CCRF-CEM.
The mark [12] stands for this setting: Human immunodeficiency virus 1, CCRF-CEM.

On to `Cc1cn([C@H]2C=C[C@@H](COP3(=O)OCc4cc(-c5ccccc5)ccc4O3)O2)c(=O)[nH]c1=O` (some centres undefined), for which the half-life in series [1] is 3.1 h.

`Cc1cn([C@H]2C=C[C@@H](COP3(=O)OCc4cc(-c5cc6c(c(C(C)(C)C)c5)OP(=O)(OC[C@@H]5C=C[C@H](n7cc(C)c(=O)[nH]c7=O)O5)OC6)cc(C(C)(C)C)c4O3)O2)c(=O)[nH]c1=O` (single isomer, unassigned; form 2): the t1/2 in [2] is 8 h; in [3] it was 4.7 h; in [5], 4.1 h. The EC50 in [4] (ccrf-cem) worked out at 3.2 µM; in [6] (ccrf-cem), 0.49 µM; in [7] (ccrf-cem), 1 µM. Besides, in the series with CCRF-CEM, the midpoint of cytotoxicity, the CC50, lay at 19 µM.

Take `OCc1cc(-c2ccc(O)c(CO)c2)ccc1O`: the EC50 in [4] (setting [11]) turned out to be 18 µM; in series [6] (setting [12]) it was 99 µM; in [7] (setting [11]), 117 µM. This compound came in with a CC50 in series [8] of over 250 µM.

As for `Cc1cc(-c2cc(C)c(O)c(CO)c2)cc(CO)c1O`, the EC50 is over 50 µM in [4] (setting [11]), 20 µM in [6] (setting [12]) and over 50 µM in series [7] (setting [11]). In addition, the 50% cytotoxic concentration (CC50) in series [8] was 96 µM.

Consider `Cc1cc(-c2cc(C)c3c(c2)COP(=O)(OC[C@@H]2C=C[C@H](n4cc(C)c(=O)[nH]c4=O)O2)O3)cc2c1OP(=O)(OC[C@@H]1C=C[C@H](n3cc(C)c(=O)[nH]c3=O)O1)OC2` (some centres undefined), for which the half-life in [2] is 2.3 h; in series [3], 2.2 h; in series [5] it was 2.3 h. Also, the EC50 in series [4] (setting [11]) is 0.85 µM; in [6] (setting [12]) it was 0.4 µM; in series [7] (setting [11]), 0.83 µM. Besides, the 50% cytotoxic concentration (CC50) in series [8] came to 64 µM.

As to `Cc1cn([C@H]2C=C[C@@H](COP3(=O)OCc4cc(-c5ccc6c(c5)COP(=O)(OC[C@@H]5C=C[C@H](n7cc(C)c(=O)[nH]c7=O)O5)O6)ccc4O3)O2)c(=O)[nH]c1=O` (single isomer, unassigned; form 2), the results for the half-life in series [2] and in [5] were 1 h and 0.7 h, respectively. Moreover, the t1/2 in series [3] worked out at 3.3 h. Besides, the EC50 amounted to 3.3 µM in [4] (ccrf-cem) and 0.47 µM in [6] (ccrf-cem). The CC50 in the series with CCRF-CEM stood at 78 µM.

As to `Cc1cn([C@H]2C=C[C@@H](COP3(=O)OCc4cc(-c5cc6c(c(C(C)(C)C)c5)OP(=O)(OC[C@@H]5C=C[C@H](n7cc(C)c(=O)[nH]c7=O)O5)OC6)cc(C(C)(C)C)c4O3)O2)c(=O)[nH]c1=O` (single isomer, unassigned; form 1), the t1/2 was 7.9 h in series [2], 4.3 h in series [3] and 3.9 h in series [5]. Moreover, the results for the EC50 in series [4] (ccrf-cem), in series [6] (ccrf-cem) and in [7] (ccrf-cem) were 2.8 µM, 0.81 µM and 1.6 µM, respectively. Moreover, the half-maximal cytotoxic concentration (CC50) in the series with CCRF-CEM came to 18 µM.

As to `Cc1cn([C@H]2C=C[C@@H](COP3(=O)OCc4cc(-c5cc6c(c(C(C)(C)C)c5)OP(=O)(OC[C@@H]5C=C[C@H](n7cc(C)c(=O)[nH]c7=O)O5)OC6)cc(C(C)(C)C)c4O3)O2)c(=O)[nH]c1=O` (some centres undefined), the values for the half-life in [2], in series [3] and in series [5] were 8.3 h, 4.7 h and 4.1 h, respectively. Also, the results for the EC50 in series [4] (setting [11]), in series [6] (setting [12]) and in series [7] (setting [11]) were 2.9 µM, 0.88 µM and 1.3 µM, respectively. The CC50 in [8] was determined as 20 µM. In addition, in series [9], the Ratio came out at 2.

Consider `Cc1cn([C@H]2C=C[C@@H](COP3(=O)OCc4cc(-c5ccc(O)c(CO)c5)ccc4O3)O2)c(=O)[nH]c1=O` (some centres undefined), for which the half-life in [2] was 2.1 h; in series [3] it was 2.2 h; in series [5] it was 2 h. Besides, the EC50 in [4] (setting [11]) was 3.7 µM; in series [6] (setting [12]), 0.73 µM; in [7] (setting [11]), 0.91 µM. This compound had a CC50 in [8] of 82 µM.

Turning to `Cc1cn([C@H]2C=C[C@@H](COP3(=O)OCc4cccc(-c5cccc6c5OP(=O)(OC[C@@H]5C=C[C@H](n7cc(C)c(=O)[nH]c7=O)O5)OC6)c4O3)O2)c(=O)[nH]c1=O` (single isomer, unassigned; form 1), the t1/2 in [3] came to 3.2 h.

For `Cc1cn([C@H]2C=C[C@@H](COP3(=O)OCc4cccc(-c5cccc6c5OP(=O)(OC[C@@H]5C=C[C@H](n7cc(C)c(=O)[nH]c7=O)O5)OC6)c4O3)O2)c(=O)[nH]c1=O` (some centres undefined), the t1/2 in [3] is 8.2 h.

For `Cc1cn([C@H]2C=C[C@@H](COP3(=O)OCc4cc(-c5cc6c(c(C(C)(C)C)c5)OP(=O)(OC[C@@H]5C=C[C@H](n7cc(C)c(=O)[nH]c7=O)O5)OC6)cc(C(C)(C)C)c4O3)O2)c(=O)[nH]c1=O` (single isomer, unassigned; form 3), the figures for the t1/2 in [2], in series [3] and in [5] were 9.1 h, 5.3 h and 4.4 h, respectively. In addition, the EC50 was 2.6 µM in series [4] (ccrf-cem), 0.86 µM in series [6] (ccrf-cem) and 2 µM in series [7] (ccrf-cem).

Regarding `Cc1cn([C@H]2C=C[C@@H](COP3(=O)OCc4cccc(-c5cccc6c5OP(=O)(OC[C@@H]5C=C[C@H](n7cc(C)c(=O)[nH]c7=O)O5)OC6)c4O3)O2)c(=O)[nH]c1=O` (single isomer, unassigned; form 2), the t1/2 in series [3] was 8.5 h.

`Cc1cccc2c1OP(=O)(OC[C@@H]1C=C[C@H](n3cc(C)c(=O)[nH]c3=O)O1)OC2` (some centres undefined): the half-life in series [1] was 15 h.

As to `Cc1cn([C@H]2C=C[C@@H](CO)O2)c(=O)[nH]c1=O` [STAVUDINE], the EC50 in series [4] (setting [11]) is 29 µM; in series [6] (setting [12]), 0.56 µM; in series [7] (setting [11]), 0.79 µM. In series [8], the CC50 is over 250 µM.

Take `Cc1cn([C@H]2C=C[C@@H](COP3(=O)OCc4cc(-c5ccc6c(c5)COP(=O)(OC[C@@H]5C=C[C@H](n7cc(C)c(=O)[nH]c7=O)O5)O6)ccc4O3)O2)c(=O)[nH]c1=O` (single isomer, unassigned; form 1): the t1/2 in series [2] worked out at 0.6 h; in series [3] it was 1 h; in series [5], 0.4 h. Moreover, the EC50 in [4] (ccrf-cem) amounted to 4.4 µM; in series [6] (ccrf-cem), 0.46 µM; in [7] (ccrf-cem), 1.2 µM. Further, the CC50 in the series with CCRF-CEM is 107 µM.

In the case of `Cc1cn([C@H]2C=C[C@@H](COP3(=O)OCc4cc(-c5ccc6c(c5)COP(=O)(OC[C@@H]5C=C[C@H](n7cc(C)c(=O)[nH]c7=O)O5)O6)ccc4O3)O2)c(=O)[nH]c1=O` (some centres undefined), the t1/2 stood at 0.8 h in series [2], 1.7 h in [3] and 0.5 h in [5]. The EC50 in series [4] (ccrf-cem) turned out to be 7.5 µM; in [6] (setting [12]), 0.51 µM; in [7] (setting [11]) it was 0.62 µM. Besides, in [8], the CC50 is 115 µM. In series [10], the Ratio came to 2.

With `CC(C)(C)c1cc(-c2cc(CO)c(O)c(C(C)(C)C)c2)cc(CO)c1O`, the results for the EC50 in series [4] (setting [11]), in [6] (setting [12]) and in series [7] (setting [11]) were 6.9 µM, 7.9 µM and 7.9 µM, respectively. In addition, it took 20 µM to reach half-maximal cytotoxicity in series [8] (CC50).
